{"source": "ChEMBL document CHEMBL5108039", "about": "“Piperazine tethered bergenin heterocyclic hybrids: design, synthesis, anticancer activity, and molecular docking studies” (RSC Med Chem, 2022)", "key": {"CAL-27 [1]": {"test_system": "CAL-27", "assay": "Cell cycle arrest in human CAL-27 cells assessed as accumulation at G0/G1 phase at 42 uM incubated for 24 hrs by flow cytometry (reference value: 77.6 %)", "assay_type": "functional"}, "A549": {"test_system": "A549", "assay": "Cytotoxicity against human A549 cells assessed as cell growth inhibition", "assay_type": "functional, cell-based", "outline": "(§1)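 Compounds were dissolved in sterile DMSO as 10 mg ml−1 stocks and tested in vitro for cytotoxicity in a cell-line panel, with DMSO (0.01%) as vehicle control and doxorubicin as standard. Mean IC50 values were reported, and the normal lung epithelial cells were tested up to 100 μM.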"}, "CAL-27 [2]": {"test_system": "CAL-27", "assay": "Induction of apoptosis in human CAL-27 cells assessed as upregulation of Bax gene expression at 42 uM by qRT-PCR analysis", "assay_type": "functional, cell-based", "outline": "(§2)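 CAL27 cells were treated with test agents at different concentrations. Relative mRNA levels of vimentin, E-cad, Nanog, Oct-4, Bax and Bcl-2 were then quantified by qRT-PCR as apoptosis, EMT and stemness markers.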"}, "CAL-27 [3]": {"test_system": "CAL-27", "assay": "Induction of apoptosis in human CAL-27 cells assessed as upregulation of E-cad gene expression at 42 uM by qRT-PCR analysis", "assay_type": "functional, cell-based", "outline": "as §2"}, "CAL-27 [4]": {"test_system": "CAL-27", "assay": "Induction of apoptosis in human CAL-27 cells assessed as downregulation of Oct-4 gene expression at 21 uM by qRT-PCR analysis", "assay_type": "functional, cell-based", "outline": "(§3)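 CAL27 cells were treated with test compounds at several concentrations. Relative expression of vimentin, E-cad, Nanog, Oct-4, Bax and BcL-2 was measured by qRT-PCR against vehicle-treated control cells.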"}, "CAL-27 [5]": {"test_system": "CAL-27", "assay": "Cell cycle arrest in human CAL-27 cells assessed as accumulation at G2/M phase at 21 uM incubated for 24 hrs by flow cytometry (reference value: 11.9 %)", "assay_type": "functional"}, "[6]": {"assay": "Cytotoxicity against human BEAS-2B cells assessed as cell growth inhibition", "assay_type": "toxicity, cell-based", "outline": "as §1"}, "CAL-27 [7]": {"test_system": "CAL-27", "assay": "Induction of apoptosis in human CAL-27 cells assessed as late apoptotic cells at 21 uM incubated for 24 hrs by Annexin V-FITC/PI staining based flow cytometric analysis (reference value: 0.1 %)", "assay_type": "functional", "outline": "(§4)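 CAL27 cells were treated with vehicle, doxorubicin or test compounds at 10–63 μM, and apoptosis was assessed by annexin V–FITC/PI staining with flow cytometry. Cells were scored as live, early apoptotic, late apoptotic or necrotic. The vehicle was DMSO (0.01%).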"}, "CAL-27 [8]": {"test_system": "CAL-27", "assay": "Induction of apoptosis in human CAL-27 cells assessed as downregulation of vimentin gene expression at 21 uM by qRT-PCR analysis", "assay_type": "functional, cell-based", "outline": "as §3"}, "CAL-27 [9]": {"test_system": "CAL-27", "assay": "Induction of apoptosis in human CAL-27 cells assessed as downregulation of Nanog gene expression at 21 uM by qRT-PCR analysis", "assay_type": "functional, cell-based", "outline": "as §3"}, "HCT-15": {"test_system": "HCT-15", "assay": "Cytotoxicity against human HCT-15 cells assessed as cell growth inhibition", "assay_type": "functional, cell-based", "outline": "(§5)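 Compounds were dissolved in sterile DMSO as 10 mg ml−1 stocks and tested for in vitro growth inhibition of human cancer cell lines. Doxorubicin was the standard drug and DMSO (0.01%) the vehicle control. IC50 values are reported as means.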"}, "CAL-27 [10]": {"test_system": "CAL-27", "assay": "Cytotoxicity against human CAL-27 cells assessed as cell growth inhibition", "assay_type": "functional, cell-based", "outline": "as §5"}, "CAL-27 [11]": {"test_system": "CAL-27", "assay": "Induction of apoptosis in human CAL-27 cells assessed as necrotic cells at 42 uM incubated for 24 hrs by Annexin V-FITC/PI staining based flow cytometric analysis (reference value: 0.0 %)", "assay_type": "functional"}, "CAL-27 [12]": {"test_system": "CAL-27", "assay": "Induction of apoptosis in human CAL-27 cells assessed as live cells at 21 uM incubated for 24 hrs by Annexin V-FITC/PI staining based flow cytometric analysis (reference value: 99.8 %)", "assay_type": "functional", "outline": "as §4"}, "CAL-27 [13]": {"test_system": "CAL-27", "assay": "Induction of apoptosis in human CAL-27 cells assessed as early apoptotic cells at 21 uM incubated for 24 hrs by Annexin V-FITC/PI staining based flow cytometric analysis (reference value: 0.1 %)", "assay_type": "functional", "outline": "as §4"}, "CAL-27 [14]": {"test_system": "CAL-27", "assay": "Induction of apoptosis in human CAL-27 cells assessed as downregulation of vimentin gene expression at 42 uM by qRT-PCR analysis", "assay_type": "functional, cell-based", "outline": "as §3"}, "CAL-27 [15]": {"test_system": "CAL-27", "assay": "Induction of apoptosis in human CAL-27 cells assessed as late apoptotic cells at 42 uM incubated for 24 hrs by Annexin V-FITC/PI staining based flow cytometric analysis (reference value: 0.1 %)", "assay_type": "functional", "details": "in the assay text read “early apoptotic cells” for “late apoptotic cells”", "outline": "as §4"}, "CAL-27 [16]": {"test_system": "CAL-27", "assay": "Cell cycle arrest in human CAL-27 cells assessed as accumulation at G2/M phase at 42 uM incubated for 24 hrs by flow cytometry (reference value: 11.9 %)", "assay_type": "functional"}, "CAL-27 [17]": {"test_system": "CAL-27", "assay": "Induction of apoptosis in human CAL-27 cells assessed as early apoptotic cells at 42 uM incubated for 24 hrs by Annexin V-FITC/PI staining based flow cytometric analysis (reference value: 0.1 %)", "assay_type": "functional", "outline": "as §4"}, "CAL-27 [18]": {"test_system": "CAL-27", "assay": "Cell cycle arrest in human CAL-27 cells assessed as accumulation at S phase at 42 uM incubated for 24 hrs by flow cytometry (reference value: 3.6 %)", "assay_type": "functional"}, "CAL-27 [19]": {"test_system": "CAL-27", "assay": "Induction of apoptosis in human CAL-27 cells assessed as downregulation of BcL-2 gene expression at 42 uM by qRT-PCR analysis", "assay_type": "functional, cell-based", "outline": "as §3"}, "CAL-27 [20]": {"test_system": "CAL-27", "assay": "Induction of apoptosis in human CAL-27 cells assessed as live cells at 42 uM incubated for 24 hrs by Annexin V-FITC/PI staining based flow cytometric analysis (reference value: 99.8 %)", "assay_type": "functional", "outline": "as §4"}, "CAL-27 [21]": {"test_system": "CAL-27", "assay": "Induction of apoptosis in human CAL-27 cells assessed as downregulation of Nanog gene expression at 42 uM by qRT-PCR analysis", "assay_type": "functional, cell-based", "outline": "as §3"}, "CAL-27 [22]": {"test_system": "CAL-27", "assay": "Induction of apoptosis in human CAL-27 cells assessed as downregulation of Oct-4 gene expression at 42 uM by qRT-PCR analysis", "assay_type": "functional, cell-based", "outline": "as §3"}, "CAL-27 [23]": {"test_system": "CAL-27", "assay": "Induction of apoptosis in human CAL-27 cells assessed as upregulation of E-cad gene expression at 21 uM by qRT-PCR analysis", "assay_type": "functional, cell-based", "outline": "as §2"}, "CAL-27 [24]": {"test_system": "CAL-27", "assay": "Induction of apoptosis in human CAL-27 cells assessed as downregulation of BcL-2 gene expression at 21 uM by qRT-PCR analysis", "assay_type": "functional, cell-based", "outline": "as §3"}, "SCC-9": {"test_system": "SCC-9", "assay": "Cytotoxicity against human SCC-9 cells assessed as cell growth inhibition", "assay_type": "functional, cell-based", "outline": "as §5"}, "CAL-27 [25]": {"test_system": "CAL-27", "assay": "Induction of apoptosis in human CAL-27 cells assessed as necrotic cells at 21 uM incubated for 24 hrs by Annexin V-FITC/PI staining based flow cytometric analysis (reference value: 0.0 %)", "assay_type": "functional"}, "CAL-27 [26]": {"test_system": "CAL-27", "assay": "Induction of apoptosis in human CAL-27 cells assessed as upregulation of Bax gene expression at 21 uM by qRT-PCR analysis", "assay_type": "functional, cell-based", "outline": "as §2"}, "MCF7": {"test_system": "MCF7", "assay": "Cytotoxicity against human MCF7 cells assessed as cell growth inhibition", "assay_type": "functional, cell-based", "outline": "as §5"}, "CAL-27 [27]": {"test_system": "CAL-27", "assay": "Cell cycle arrest in human CAL-27 cells assessed as accumulation at S phase at 21 uM incubated for 24 hrs by flow cytometry (reference value: 3.6 %)", "assay_type": "functional"}, "CAL-27 [28]": {"test_system": "CAL-27", "assay": "Cell cycle arrest in human CAL-27 cells assessed as accumulation at G0/G1 phase at 21 uM incubated for 24 hrs by flow cytometry (reference value: 77.6 %)", "assay_type": "functional"}}, "note": "Calls of active or inactive are those of the source. The rule behind the calls is not given here."}
{"compound": "COc1c(O)c(CN2CCN(S(=O)(=O)c3ccc(I)cc3)CC2)c2c(c1O)C1O[C@H](CO)[C@@H](O)[C@H](O)C1OC2=O", "note": "(some centres not stated)", "values": [{"measurement": "Activity", "setting": "CAL-27 [1]", "result": 83.7, "unit": "%"}, {"measurement": "IC50", "setting": "A549", "result": "> 100", "unit": "µM"}, {"measurement": "Activity", "setting": "CAL-27 [2]", "result": "Active"}, {"measurement": "Activity", "setting": "CAL-27 [3]", "result": "Active"}, {"measurement": "Activity", "setting": "CAL-27 [4]", "result": "Active"}, {"measurement": "Activity", "setting": "CAL-27 [5]", "result": 12.6, "unit": "%"}, {"measurement": "IC50", "setting": "[6]", "result": "> 100", "unit": "µM"}, {"measurement": "Activity", "setting": "CAL-27 [7]", "result": 0.7, "unit": "%"}, {"measurement": "Activity", "setting": "CAL-27 [8]", "result": "Active"}, {"measurement": "Activity", "setting": "CAL-27 [9]", "result": "Active"}, {"measurement": "IC50", "setting": "HCT-15", "result": "> 100", "unit": "µM"}, {"measurement": "IC50", "setting": "CAL-27 [10]", "result": 41.6, "unit": "µM"}, {"measurement": "Activity", "setting": "CAL-27 [11]", "result": 2, "unit": "%"}, {"measurement": "Activity", "setting": "CAL-27 [12]", "result": 97.1, "unit": "%"}, {"measurement": "Activity", "setting": "CAL-27 [13]", "result": 1.1, "unit": "%"}, {"measurement": "Activity", "setting": "CAL-27 [14]", "result": "Active"}, {"measurement": "Activity", "setting": "CAL-27 [15]", "result": 1.7, "unit": "%"}, {"measurement": "Activity", "setting": "CAL-27 [16]", "result": 11.5, "unit": "%"}, {"measurement": "Activity", "setting": "CAL-27 [17]", "result": 1.7, "unit": "%"}, {"measurement": "Activity", "setting": "CAL-27 [18]", "result": 1.9, "unit": "%"}, {"measurement": "Activity", "setting": "CAL-27 [19]", "result": "Active"}, {"measurement": "Activity", "setting": "CAL-27 [20]", "result": 94.6, "unit": "%"}, {"measurement": "Activity", "setting": "CAL-27 [21]", "result": "Active"}, {"measurement": "Activity", "setting": "CAL-27 [22]", "result": "Active"}, {"measurement": "Activity", "setting": "CAL-27 [23]", "result": "Active"}, {"measurement": "Activity", "setting": "CAL-27 [24]", "result": "Active"}, {"measurement": "IC50", "setting": "SCC-9", "result": "> 100", "unit": "µM"}, {"measurement": "Activity", "setting": "CAL-27 [25]", "result": 1.1, "unit": "%"}, {"measurement": "Activity", "setting": "CAL-27 [26]", "result": "Active"}, {"measurement": "IC50", "setting": "MCF7", "result": "> 100", "unit": "µM"}, {"measurement": "Activity", "setting": "CAL-27 [27]", "result": 3.5, "unit": "%"}, {"measurement": "Activity", "setting": "CAL-27 [28]", "result": 83.3, "unit": "%"}]}
